{"source": "ChEMBL document CHEMBL3425415", "about": "“An antibacterial ortho-quinone diterpenoid and its derivatives from Caryopteris mongolica” (2015)", "assay_type_in_all_cases": "functional", "key": {"Staphylococcus aureus [1]": {"system": "Staphylococcus aureus", "test": "Antibacterial activity against Staphylococcus aureus assessed as growth inhibition at 50 ug/disc after 24 hrs by disc diffusion method", "conditions": "for zone of inhibition at 50 µg/disc: read-out: DIZ", "in_short": "(§1)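 Disc diffusion: 100 µL of each bacterial culture (10^6 CFU/mL), grown 18 h in nutrient broth, spread onto meat peptone agar in Petri dishes. Compound-loaded discs applied. Plates incubated 24 h at 37 °C. Inhibition zone diameter measured in mm. Treatments replicated 3-5 times, reported as mean ± S.E.M.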"}, "[2]": {"system": "Staphylococcus epidermidis", "test": "Antibacterial activity against Staphylococcus epidermidis assessed as growth inhibition at 50 ug/disc after 24 hrs by disc diffusion method", "conditions": "for zone of inhibition at 50 µg/disc: read-out: DIZ", "in_short": "as §1"}, "Enterococcus faecalis [3]": {"system": "Enterococcus faecalis", "test": "Antibacterial activity against Enterococcus faecalis assessed as growth inhibition at 50 ug/disc after 24 hrs by disc diffusion method", "conditions": "for zone of inhibition at 50 µg/disc: read-out: DIZ", "in_short": "as §1"}, "Micrococcus luteus [4]": {"system": "Micrococcus luteus", "test": "Antibacterial activity against Micrococcus luteus assessed as growth inhibition at 50 ug/disc after 24 hrs by disc diffusion method", "conditions": "for zone of inhibition at 50 µg/disc: read-out: DIZ", "in_short": "as §1"}, "Staphylococcus aureus [5]": {"system": "Staphylococcus aureus", "test": "Antibacterial activity against Staphylococcus aureus assessed as growth inhibition at 500 ug/disc after 24 hrs by disc diffusion method", "conditions": "for zone of inhibition at 500 µg/disc: read-out: DIZ", "in_short": "(§2)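 Disc diffusion: 100 µL inoculum (10^6 CFU/mL, grown 18 h in nutrient broth) spread on meat peptone agar plates; discs applied and incubated 24 h at 37 °C. Inhibition zone diameters measured in mm; 3-5 replicates, mean ± S.E.M.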"}, "[6]": {"system": "Staphylococcus epidermidis", "test": "Antibacterial activity against Staphylococcus epidermidis assessed as growth inhibition at 5 ug/disc after 24 hrs by disc diffusion method", "conditions": "read-out: DIZ", "in_short": "as §2"}, "Enterococcus faecalis [7]": {"system": "Enterococcus faecalis", "test": "Antibacterial activity against Enterococcus faecalis assessed as growth inhibition at 5 ug/disc after 24 hrs by disc diffusion method", "conditions": "read-out: DIZ", "in_short": "as §2"}, "Micrococcus luteus [8]": {"system": "Micrococcus luteus", "test": "Antibacterial activity against Micrococcus luteus assessed as growth inhibition at 5 ug/disc after 24 hrs by disc diffusion method", "conditions": "read-out: DIZ", "in_short": "as §2"}, "Staphylococcus aureus [9]": {"system": "Staphylococcus aureus", "test": "Antibacterial activity against Staphylococcus aureus assessed as growth inhibition at 5 ug/disc after 24 hrs by disc diffusion method", "conditions": "read-out: DIZ", "in_short": "as §1"}, "[10]": {"system": "Staphylococcus epidermidis", "test": "Antibacterial activity against Staphylococcus epidermidis assessed as growth inhibition at 500 ug/disc after 24 hrs by disc diffusion method", "conditions": "for zone of inhibition at 500 µg/disc: read-out: DIZ", "in_short": "as §1"}, "Enterococcus faecalis [11]": {"system": "Enterococcus faecalis", "test": "Antibacterial activity against Enterococcus faecalis assessed as growth inhibition at 500 ug/disc after 24 hrs by disc diffusion method", "conditions": "read-out: DIZ", "in_short": "as §1"}, "Micrococcus luteus [12]": {"system": "Micrococcus luteus", "test": "Antibacterial activity against Micrococcus luteus assessed as growth inhibition at 500 ug/disc after 24 hrs by disc diffusion method", "in_short": "as §1"}, "Staphylococcus aureus [13]": {"system": "Staphylococcus aureus", "test": "Antibacterial activity against Staphylococcus aureus assessed as growth inhibition at 25 ug/disc after 24 hrs by disc diffusion method", "conditions": "read-out: DIZ", "in_short": "as §1"}, "[14]": {"system": "Staphylococcus epidermidis", "test": "Antibacterial activity against Staphylococcus epidermidis assessed as growth inhibition at 25 ug/disc after 24 hrs by disc diffusion method", "conditions": "read-out: DIZ", "in_short": "as §1"}, "Enterococcus faecalis [15]": {"system": "Enterococcus faecalis", "test": "Antibacterial activity against Enterococcus faecalis assessed as growth inhibition at 25 ug/disc after 24 hrs by disc diffusion method", "conditions": "read-out: DIZ", "in_short": "as §1"}, "Micrococcus luteus [16]": {"system": "Micrococcus luteus", "test": "Antibacterial activity against Micrococcus luteus assessed as growth inhibition at 25 ug/disc after 24 hrs by disc diffusion method", "conditions": "read-out: DIZ", "in_short": "as §1"}}, "note": "Active and inactive are the calls of the source. The calls are words filed in the database; no cut-off is given here."}
{"smiles": "C[C@@H]1C[C@@]12C(=O)OC(=O)C1=C(C(=O)C[C@H]3C(C)(C)CCC[C@]13C)[C@H]2O", "values": [{"measurement": "growth inhibition (GI)", "setting": "Staphylococcus aureus [1]", "result": "inactive"}, {"measurement": "growth inhibition (GI)", "setting": "[2]", "result": "inactive"}, {"measurement": "growth inhibition (GI)", "setting": "Enterococcus faecalis [3]", "result": "inactive"}, {"measurement": "growth inhibition (GI)", "setting": "Micrococcus luteus [4]", "result": "inactive"}]}
{"smiles": "CC(C)c1cc2c(c(O)c1O)[C@@]1(C)CCCC(C)(C)[C@@H]1CC2=O", "note": "[DEMETHYLCRYPTOJAPONOL]", "values": [{"measurement": "zone of inhibition at 500 µg/disc", "setting": "Staphylococcus aureus [5]", "result": 15.8, "unit": "mm"}, {"measurement": "zone of inhibition at 50 µg/disc", "setting": "Staphylococcus aureus [1]", "result": 11.8, "unit": "mm"}, {"measurement": "zone of inhibition at 5 µg/disc", "setting": "[6]", "result": 16, "unit": "mm"}, {"measurement": "zone of inhibition at 50 µg/disc", "setting": "[2]", "result": 13.7, "unit": "mm"}, {"measurement": "zone of inhibition at 5 µg/disc", "setting": "Enterococcus faecalis [7]", "result": 15.2, "unit": "mm"}, {"measurement": "zone of inhibition at 50 µg/disc", "setting": "Enterococcus faecalis [3]", "result": 11.3, "unit": "mm"}, {"measurement": "zone of inhibition at 5 µg/disc", "setting": "Micrococcus luteus [8]", "result": 13.5, "unit": "mm"}, {"measurement": "zone of inhibition at 50 µg/disc", "setting": "Micrococcus luteus [4]", "result": 9, "unit": "mm"}]}
{"smiles": "CC(C)c1cc2c(c(O)c1O)[C@@]1(C)CCCC(C)(C)[C@@H]1[C@@H](O)C2=O", "note": "[6-ALPHA-HYDROXYDEMETHYL-CRYPTOJAPONOL]", "values": [{"measurement": "zone of inhibition at 500 µg/disc", "setting": "Staphylococcus aureus [5]", "result": 22.5, "unit": "mm"}, {"measurement": "zone of inhibition at 50 µg/disc", "setting": "Staphylococcus aureus [1]", "result": 11, "unit": "mm"}, {"measurement": "zone of inhibition at 5 µg/disc", "setting": "[6]", "result": 21.2, "unit": "mm"}, {"measurement": "zone of inhibition at 50 µg/disc", "setting": "[2]", "result": 11.5, "unit": "mm"}, {"measurement": "zone of inhibition at 5 µg/disc", "setting": "Enterococcus faecalis [7]", "result": 20.2, "unit": "mm"}, {"measurement": "zone of inhibition at 50 µg/disc", "setting": "Enterococcus faecalis [3]", "result": 13.8, "unit": "mm"}, {"measurement": "zone of inhibition at 5 µg/disc", "setting": "Micrococcus luteus [8]", "result": 17.7, "unit": "mm"}, {"measurement": "zone of inhibition at 50 µg/disc", "setting": "Micrococcus luteus [4]", "result": 9.1, "unit": "mm"}]}
{"smiles": "NC[C@H]1O[C@H](O[C@H]2[C@H](O)[C@@H](O[C@H]3O[C@H](CO)[C@@H](O)[C@H](N)[C@H]3O)[C@H](N)C[C@@H]2N)[C@H](O)[C@@H](O)[C@@H]1O", "note": "[KANAMYCIN]", "values": [{"measurement": "zone of inhibition at 5 µg/disc", "setting": "Staphylococcus aureus [9]", "result": 16.3, "unit": "mm"}, {"measurement": "zone of inhibition at 5 µg/disc", "setting": "[6]", "result": 20.5, "unit": "mm"}, {"measurement": "zone of inhibition at 50 µg/disc", "setting": "Enterococcus faecalis [3]", "result": 17.9, "unit": "mm"}, {"measurement": "zone of inhibition at 5 µg/disc", "setting": "Micrococcus luteus [8]", "result": 16, "unit": "mm"}]}
{"smiles": "CC(C)c1cc2c(c(O)c1O)[C@@]1(C)CCCC(C)(C)C1=C(O)C2=O", "note": "[14-DEOXYCOLEON U]", "values": [{"measurement": "zone of inhibition at 500 µg/disc", "setting": "Staphylococcus aureus [5]", "result": 17.8, "unit": "mm"}, {"measurement": "zone of inhibition at 50 µg/disc", "setting": "Staphylococcus aureus [1]", "result": 10.2, "unit": "mm"}, {"measurement": "zone of inhibition at 50 µg/disc", "setting": "[2]", "result": 10.2, "unit": "mm"}, {"measurement": "zone of inhibition at 500 µg/disc", "setting": "[10]", "result": 18.2, "unit": "mm"}, {"measurement": "zone of inhibition at 50 µg/disc", "setting": "Enterococcus faecalis [3]", "result": 10.5, "unit": "mm"}, {"measurement": "zone of inhibition at 500 µg/disc", "setting": "Enterococcus faecalis [11]", "result": 16.8, "unit": "mm"}, {"measurement": "zone of inhibition at 50 µg/disc", "setting": "Micrococcus luteus [4]", "result": 9, "unit": "mm"}, {"measurement": "zone of inhibition at 500 µg/disc", "setting": "Micrococcus luteus [12]; read-out: DIZ", "result": 14.8, "unit": "mm"}]}
{"smiles": "C[C@H]1C[C@]12C(=O)OC(=O)C1=C(C(=O)C[C@H]3C(C)(C)CCC[C@]13C)[C@H]2O", "values": [{"measurement": "growth inhibition (GI)", "setting": "Staphylococcus aureus [5]", "result": "inactive"}, {"measurement": "growth inhibition (GI)", "setting": "Staphylococcus aureus [1]", "result": "inactive"}, {"measurement": "growth inhibition (GI)", "setting": "[2]", "result": "inactive"}, {"measurement": "growth inhibition (GI)", "setting": "[10]", "result": "inactive"}, {"measurement": "growth inhibition (GI)", "setting": "Enterococcus faecalis [3]", "result": "inactive"}, {"measurement": "zone of inhibition at 500 µg/disc", "setting": "Enterococcus faecalis [11]", "result": 9.6, "unit": "mm"}, {"measurement": "growth inhibition (GI)", "setting": "Micrococcus luteus [4]", "result": "inactive"}, {"measurement": "growth inhibition (GI)", "setting": "Micrococcus luteus [12]", "result": "inactive"}]}
{"smiles": "CC1=C(C)[C@@H]2CC(=O)C3=C(C(=O)OC(=O)[C@@]4(C[C@H]4C)[C@@H]3O)[C@@]2(C)CC1", "values": [{"measurement": "growth inhibition (GI)", "setting": "Staphylococcus aureus [1]", "result": "inactive"}, {"measurement": "growth inhibition (GI)", "setting": "[2]", "result": "inactive"}, {"measurement": "growth inhibition (GI)", "setting": "Enterococcus faecalis [3]", "result": "inactive"}, {"measurement": "growth inhibition (GI)", "setting": "Micrococcus luteus [4]", "result": "inactive"}]}
{"smiles": "CC1=C(C)[C@@H]2CC(=O)C3=C(C(=O)C(=O)[C@]4(C[C@@H]4C)[C@@H]3O)[C@@]2(C)CC1", "values": [{"measurement": "zone of inhibition at 5 µg/disc", "setting": "Staphylococcus aureus [9]", "result": 12.9, "unit": "mm"}, {"measurement": "zone of inhibition at 500 µg/disc", "setting": "Staphylococcus aureus [5]", "result": 30.6, "unit": "mm"}, {"measurement": "zone of inhibition at 50 µg/disc", "setting": "Staphylococcus aureus [1]", "result": 22.6, "unit": "mm"}, {"measurement": "zone of inhibition at 5 µg/disc", "setting": "[6]", "result": 15.9, "unit": "mm"}, {"measurement": "zone of inhibition at 50 µg/disc", "setting": "[2]", "result": 24.1, "unit": "mm"}, {"measurement": "zone of inhibition at 500 µg/disc", "setting": "[10]", "result": 29.3, "unit": "mm"}, {"measurement": "zone of inhibition at 5 µg/disc", "setting": "Enterococcus faecalis [7]", "result": 23.2, "unit": "mm"}, {"measurement": "zone of inhibition at 50 µg/disc", "setting": "Enterococcus faecalis [3]", "result": 24, "unit": "mm"}, {"measurement": "zone of inhibition at 500 µg/disc", "setting": "Enterococcus faecalis [11]", "result": 28.7, "unit": "mm"}, {"measurement": "zone of inhibition at 5 µg/disc", "setting": "Micrococcus luteus [8]", "result": 16.3, "unit": "mm"}, {"measurement": "zone of inhibition at 25 µg/disc", "setting": "Staphylococcus aureus [13]", "result": 21.5, "unit": "mm"}, {"measurement": "zone of inhibition at 25 µg/disc", "setting": "[14]", "result": 23.2, "unit": "mm"}, {"measurement": "zone of inhibition at 25 µg/disc", "setting": "Enterococcus faecalis [15]", "result": 22, "unit": "mm"}, {"measurement": "zone of inhibition at 25 µg/disc", "setting": "Micrococcus luteus [16]", "result": 27.9, "unit": "mm"}]}
